# Laboratory results as given in ChEMBL document CHEMBL2086296, “Synthesis of novel quinoline-2-one based chalcones of potential anti-tumor activity” (Eur J Med Chem, 2012).
# Tests used:
# MOLT-4 = test: Cytotoxicity against human MOLT4 cells after 24 hrs by SRB assay; type: functional; conditions: MOLT-4, 24 h
# Summary of the method: (§1)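 NCI 60-line screen. Cells in RPMI 1640 with 5% FBS and 2 mM L-glutamine, seeded at 5,000–40,000 cells/well by doubling time, then incubated 24 h at 37 °C, 5% CO2 before dosing. Time-zero plates fixed with TCA at drug addition. DMSO stocks diluted in medium with gentamicin to five concentrations, […]. Protein read by SRB staining. GI50, TGI and LC50 derived relative to control and time-zero.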
# NCI-H226 = test: Cytotoxicity against human NCI-H226 cells after 24 hrs by SRB assay; type: functional; conditions: NCI-H226, 24 h; summary of the method: as §1
# NCI-H23 = test: Cytotoxicity against human NCI-H23 cells after 24 hrs by SRB assay; type: functional; conditions: NCI-H23, 24 h; summary of the method: as §1
# COLO 205 = test: Cytotoxicity against human COLO205 cells after 24 hrs by SRB assay; type: functional; conditions: COLO 205, 24 h; summary of the method: as §1
# HCT-116 = test: Cytotoxicity against human HCT116 cells after 24 hrs by SRB assay; type: functional; conditions: HCT-116, 24 h; summary of the method: as §1
# HT-29 = test: Cytotoxicity against human HT-29 cells after 24 hrs by SRB assay; type: functional; conditions: HT-29, 24 h; summary of the method: as §1
# KM12 [1] = test: (§2) Cytotoxicity against human KM12 cells after 24 hrs by SRB assay; type: functional; conditions: KM12, 24 h; summary of the method: as §1
# HCC 2998 = test: Cytotoxicity against human HCC2998 cells after 24 hrs by SRB assay; type: functional; conditions: HCC 2998, 24 h; summary of the method: as §1
# U-251 [2] = test: (§3) Cytotoxicity against human U251 cells after 24 hrs by SRB assay; type: functional; conditions: U-251, 24 h
# Summary of the method: (§4)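 NCI 60-cell screen. Cells are grown in RPMI 1640 with 5% FBS and 2 mM L-glutamine and seeded at 5,000–40,000 cells/well according to doubling time. They are preincubated 24 h at 37 °C in 5% CO2, and Tz plates are TCA-fixed at drug addition. Drug stock is in DMSO, diluted in medium with gentamicin, and tested at five concentrations (100, 10, 1.0, 0.1, […]). Protein is read by SRB staining. GI50, TGI and LC50 are derived relative to time-zero and control wells.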
# SNB-19 = test: Cytotoxicity against human SNB19 cells after 24 hrs by SRB assay; type: functional; conditions: SNB-19, 24 h; summary of the method: as §4
# SK-MEL-5 = test: Cytotoxicity against human SK-MEL-5 cells after 24 hrs by SRB assay; type: functional; conditions: SK-MEL-5, 24 h; summary of the method: as §1
# SN12C = test: Cytotoxicity against human SN12C cells after 24 hrs by SRB assay; type: functional; summary of the method: as §1
# DU-145 = test: Cytotoxicity against human DU145 cells after 24 hrs by SRB assay; type: functional; conditions: DU-145, 24 h; summary of the method: as §1
# BT-549 = test: Cytotoxicity against human BT549 cells after 24 hrs by SRB assay; type: functional; conditions: BT-549, 24 h; summary of the method: as §1
# T47D = test: Cytotoxicity against human T47D cells after 24 hrs by SRB assay; type: functional; summary of the method: as §4
# RPMI-8226 [3] = test: (§5) Cytotoxicity against human RPMI8226 cells after 24 hrs by SRB assay; type: cell-based; conditions: rpmi-8226, 24 h
# Summary of the method: (§6)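 NCI 60-cell screen. Cells grown in RPMI 1640 with 5% FBS and 2 mM L-glutamine, seeded at 5,000–40,000 cells/well, preincubated 24 h at 37 °C in 5% CO2. Drug stock in DMSO, diluted in medium with gentamicin; five final concentrations, 100, 10, 1.0, 0.1 and […]. Time-zero plates were TCA-fixed. Protein read by SRB staining; GI50, TGI and LC50 taken relative to time-zero.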
# HL-60 [4] = test: (§7) Cytotoxicity against human HL60 cells after 24 hrs by SRB assay; type: cell-based; conditions: hl-60, 24 h; summary of the method: as §6
# HOP-62 = test: Cytotoxicity against human HOP62 cells after 24 hrs by SRB assay; type: cell-based; conditions: hop-62, 24 h; summary of the method: as §6
# NCI-H522 = test: Cytotoxicity against human NCI-H522 cells after 24 hrs by SRB assay; type: cell-based; conditions: nci-h522, 24 h; summary of the method: as §6
# HOP-92 = test: Cytotoxicity against human HOP92 cells after 24 hrs by SRB assay; type: cell-based; conditions: hop-92, 24 h; summary of the method: as §6
# A549 = test: Cytotoxicity against human A549 cells after 24 hrs by SRB assay; type: cell-based; conditions: a549, 24 h; summary of the method: as §6
# KM12 [5] = test: as §2; type: cell-based; conditions: km12, 24 h; summary of the method: as §6
# U-251 [6] = test: as §3; type: cell-based; conditions: u-251, 24 h
# Summary of the method: (§8)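 NCI 60-cell-line screen: cells grown in RPMI 1640 with 5% FBS and 2 mM L-glutamine, seeded at 5,000–40,000 cells/well by doubling time, and preincubated 24 h at 37 °C in 5% CO2. Time-zero plates were TCA-fixed. DMSO stocks were diluted in medium with gentamicin to five concentrations (100, 10, 1.0, 0.1, […]). Protein was read by SRB, and GI50, TGI and LC50 were derived against time-zero.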
# RPMI-8226 [7] = test: as §5; type: functional; conditions: RPMI-8226, 24 h; summary of the method: as §1
# HL-60 [8] = test: as §7; type: functional; conditions: HL-60, 24 h; summary of the method: as §1
# UACC-62 = test: Cytotoxicity against human UACC62 cells after 24 hrs by SRB assay; type: cell-based; conditions: uacc-62, 24 h; summary of the method: as §8
# SK-MEL-2 = test: Cytotoxicity against human SK-MEL-2 cells after 24 hrs by SRB assay; type: cell-based; conditions: sk-mel-2, 24 h; summary of the method: as §6
# M14 = test: Cytotoxicity against human M14 cells after 24 hrs by SRB assay; type: cell-based; conditions: m14, 24 h; summary of the method: as §6
# SK-OV-3 = test: Cytotoxicity against human SKOV3 cells after 24 hrs by SRB assay; type: cell-based; conditions: sk-ov-3, 24 h; summary of the method: as §8
# RXF 393 = test: Cytotoxicity against human RXF393 cells after 24 hrs by SRB assay; type: cell-based; conditions: rxf 393, 24 h; summary of the method: as §6
# MDA-MB-231 = test: Cytotoxicity against human MDA-MB-231 cells after 24 hrs by SRB assay; type: cell-based; conditions: mda-mb-231, 24 h; summary of the method: as §6
# MDA-MB-468 = test: Cytotoxicity against human MDA-MB-468 cells after 24 hrs by SRB assay; type: cell-based; conditions: mda-mb-468, 24 h; summary of the method: as §6
compound,measurement,setting,value
O=C(/C=C/c1cc2ccccc2[nH]c1=O)/C=C/c1cc2ccccc2[nH]c1=O,GI50,MOLT-4,2.27 µM
same,TGI,MOLT-4,> 100 µM
same,GI50,NCI-H226,2.77 µM
same,TGI,NCI-H226,8.01 µM
same,GI50,NCI-H23,2.42 µM
same,TGI,NCI-H23,87.7 µM
same,GI50,COLO 205,2.89 µM
same,TGI,COLO 205,> 100 µM
same,GI50,HCT-116,0.131 µM
same,TGI,HCT-116,0.299 µM
same,GI50,HT-29,0.483 µM
same,TGI,HT-29,1.78 µM
same,GI50,KM12 [1],0.494 µM
same,TGI,KM12 [1],1.83 µM
same,GI50,HCC 2998,0.839 µM
same,TGI,HCC 2998,2.22 µM
same,GI50,U-251 [2],0.372 µM
same,TGI,U-251 [2],2.1 µM
same,GI50,SNB-19,5.12 µM
same,TGI,SNB-19,> 100 µM
same,GI50,SK-MEL-5,5.63 µM
same,TGI,SK-MEL-5,> 100 µM
same,GI50,SN12C,2.66 µM
same,TGI,SN12C,> 100 µM
same,GI50,DU-145,4.18 µM
same,TGI,DU-145,> 100 µM
same,GI50,BT-549,1.9 µM
same,TGI,BT-549,6.15 µM
same,GI50,T47D,3.27 µM
same,TGI,T47D,> 100 µM
same,LC50,RPMI-8226 [3],> 100 µM
same,LC50,HL-60 [4],> 100 µM
same,LC50,HOP-62,> 100 µM
same,LC50,NCI-H522,> 100 µM
same,LC50,HOP-92,> 100 µM
same,LC50,A549,> 100 µM
same,LC50,KM12 [5],5.12 µM
same,LC50,U-251 [6],> 100 µM
same,GI50,RPMI-8226 [7],0.341 µM
same,TGI,RPMI-8226 [7],> 100 µM
same,GI50,HL-60 [8],3.38 µM
same,TGI,HL-60 [8],> 100 µM
same,LC50,UACC-62,> 100 µM
same,LC50,SK-MEL-2,> 100 µM
same,LC50,M14,> 100 µM
same,LC50,SK-OV-3,> 100 µM
same,LC50,RXF 393,7.73 µM
same,LC50,MDA-MB-231,> 100 µM
same,LC50,MDA-MB-468,> 100 µM
